Reference: ChEMBL document CHEMBL2169836 (J Med Chem, 2012)
pIC50: −log10 of the molar value. Active and inactive are the calls of the source. No cut-off for these calls is given here.

Legend:
Canis familiaris = assay: Clearance in overnight fasted Beagle dog at 1 mg/kg, iv relative to hepatic blood flow; type: ADME, organism-based, Canis lupus familiaris, Liver; set-up: dose 1 mg/kg, route intravenous; details: in vivo
[1] = Volume of distribution at steady state in jugular and femoral vein precannulated Sprague-Dawley rat at 1 mg/kg, iv by LC/MS/MS analysis; type: ADME, organism-based; set-up: dose 1 mg/kg, route intravenous; details: in vivo, read-out: Vdss
[2] = target: T1, Sodium/hydrogen exchanger 3 (Homo sapiens) (UniProt P48764); assay: Inhibition of NHE3 transfected in Chinese hamster PS120 assessed as intracellular pH change up to 16 uM; type: cell-based
T1 sequence (whole entry): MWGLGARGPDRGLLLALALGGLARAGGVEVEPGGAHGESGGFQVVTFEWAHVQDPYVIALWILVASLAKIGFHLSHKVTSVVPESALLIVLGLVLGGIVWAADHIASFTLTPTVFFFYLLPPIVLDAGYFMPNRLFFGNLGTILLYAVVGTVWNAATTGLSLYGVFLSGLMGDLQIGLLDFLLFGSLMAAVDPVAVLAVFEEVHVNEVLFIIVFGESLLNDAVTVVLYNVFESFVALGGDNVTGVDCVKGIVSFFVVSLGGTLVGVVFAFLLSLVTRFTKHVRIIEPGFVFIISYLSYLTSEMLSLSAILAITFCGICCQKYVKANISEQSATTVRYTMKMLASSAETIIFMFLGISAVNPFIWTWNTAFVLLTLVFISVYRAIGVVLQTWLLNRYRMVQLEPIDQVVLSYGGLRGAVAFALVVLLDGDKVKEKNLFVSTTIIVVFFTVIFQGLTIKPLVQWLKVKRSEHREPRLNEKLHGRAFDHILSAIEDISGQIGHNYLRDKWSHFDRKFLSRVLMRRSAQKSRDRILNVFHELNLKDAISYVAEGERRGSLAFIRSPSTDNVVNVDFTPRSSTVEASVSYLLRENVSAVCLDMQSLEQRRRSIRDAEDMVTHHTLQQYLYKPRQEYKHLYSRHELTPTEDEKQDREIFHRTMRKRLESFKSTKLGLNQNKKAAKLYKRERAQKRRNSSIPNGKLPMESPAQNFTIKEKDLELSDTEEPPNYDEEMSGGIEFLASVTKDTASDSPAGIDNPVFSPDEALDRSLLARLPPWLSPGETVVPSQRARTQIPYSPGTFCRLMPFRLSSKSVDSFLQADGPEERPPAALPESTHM

[3] = Mean resident time in jugular and femoral vein precannulated Sprague-Dawley rat at 1 mg/kg, iv by LC/MS/MS analysis; type: ADME, organism-based; set-up: dose 1 mg/kg, route intravenous; details: in vivo
[4] = Oral bioavailability in jugular and femoral vein precannulated Sprague-Dawley rat plasma at 5 mg/kg by LC/MS/MS analysis; type: ADME, organism-based
[5] = Mean resident time in overnight fasted Beagle dog at 1 mg/kg, iv; type: ADME, organism-based, Canis lupus familiaris; set-up: dose 1 mg/kg, route intravenous; details: in vivo
Rattus norvegicus = assay: Clearance in jugular and femoral vein precannulated Sprague-Dawley rat at 1 mg/kg, iv by LC/MS/MS analysis relative to hepatic blood flow; type: ADME, organism-based, Liver; set-up: dose 1 mg/kg, route intravenous; details: in vivo
[6] = Permeability of the compound by PAMPA; type: ADME; details: read-out: permeability
Outline: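 Donor buffers were set to pH 5.0, 6.2 and 7.4 with NaOH, and ASB7.4 buffer was used as acceptor. Filters (0.45 pore, 125 μm thick) were lipid-coated. A 10 mM DMSO stock was diluted to 41.7 μM in donor buffer. The sandwich was incubated 4 h without stirring. Reference, donor and acceptor concentrations were read in duplicate by UV plate reader, and ratings were assigned from permeation velocity.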

[7] = Volume of distribution at steady state in overnight fasted Beagle dog at 1 mg/kg, iv; type: ADME, organism-based, Canis lupus familiaris; set-up: dose 1 mg/kg, route intravenous; details: in vivo, read-out: Vdss
[8] = Oral bioavailability in overnight fasted Beagle dog at 5 mg/kg; type: ADME, organism-based, Canis lupus familiaris; details: in vivo
[9] = target: T2, Sodium/hydrogen exchanger 1 (Homo sapiens, UniProt P19634); assay: Inhibition of NHE1 in human HT-29 cells assessed as intracellular pH change after 30 mins; type: cell-based
Cytochrome P450 2D6 = Cytochrome P450 2D6 (Homo sapiens, UniProt P10635); assay: Inhibition of CYP2D6 in human liver microsomes using 3-[2-(N,N-diethyl-N-methylamino)ethyl]-7- methoxy-4-methylcoumarin as substrate after 45 mins by LC/MS/MS analysis; type: ADME, Microsome
[10] = Metabolic stability in human liver microsomes at 1 uM up to 60 mins by LC/MS/MS analysis relative to hepatic blood flow; type: ADME, Microsome; details: read-out: Stability
Cytochrome P450 3A4 [11] = target: T3, Cytochrome P450 3A4 (Homo sapiens, UniProt P08684); assay: Inhibition of CYP3A4 in human liver microsomes using 7-benzyloxy-4-(trifluoromethyl)-coumarin as substrate after 30 mins by LC/MS/MS analysis; type: ADME, Microsome
[12] = Metabolic stability in rat liver microsomes at 1 uM up to 60 mins by LC/MS/MS analysis relative to hepatic blood flow; type: ADME, Microsome; details: read-out: Stability
Cytochrome P450 2C9 = Cytochrome P450 2C9 (Homo sapiens, UniProt P11712); assay: Inhibition of CYP2C9 in human liver microsomes using 7-methoxy-4-(trifluoromethyl)-coumarin as substrate after 45 mins by LC/MS/MS analysis; type: ADME, Microsome
Cytochrome P450 2C19 = Cytochrome P450 2C19 (Homo sapiens, UniProt P33261); assay: Inhibition of CYP2C19 in human liver microsomes using 7-ethoxy-3-cyanocoumarin as substrate after 45 mins by LC/MS/MS analysis; type: ADME, Microsome
[13] = target: Voltage-gated inwardly rectifying potassium channel KCNH2 (Homo sapiens, UniProt Q12809); assay: Inhibition of human ERG expressed in HEK 293 cells by PatchXpress assay; type: cell-based, HEK293
[14] = target: T2, Sodium/hydrogen exchanger 1; assay: Inhibition of NHE1 in human HT-29 cells assessed as intracellular pH change after 30 mins in presence of plasma protein; type: cell-based
Heart [15] = assay: Inhibition of ischemia reperfusion injury-induced decrease in left ventricular developed pressure in Langendorff isolated perfused Sprague-Dawley rat heart at 100 nM after 30 mins; type: functional; set-up: scale not given: the % may be the effect or the level left
Outline: (§1)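 In the isolated perfused rat heart ischemia-reperfusion model, compound was present in the perfusate. Recovery of left ventricular developed pressure was expressed as % of baseline pressure, 30 min postreperfusion, against vehicle control. Left ventricular end diastolic pressure was also monitored.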

Salmonella typhimurium [16] = assay: Genotoxicity in Salmonella typhimurium TA1537 up to 5000 ug/plate by Ames test in the absence of S9 fraction; type: toxicity, organism-based; details: salmonella enterica subsp. enterica serovar typhimurium
Escherichia coli [17] = assay: Genotoxicity in Escherichia coli WP2 expressing uvrA up to 5000 ug/plate by Ames test in presence of S9 fraction; type: toxicity, organism-based
Salmonella typhimurium [18] = assay: Genotoxicity in Salmonella typhimurium TA1535 up to 5000 ug/plate by Ames test in the presence of S9 fraction; type: toxicity, organism-based; details: salmonella enterica subsp. enterica serovar typhimurium
HeLa = assay: Cytotoxicity against human HeLa cells up to 100 uM after 24 hrs; type: cell-based
Salmonella typhimurium [19] = assay: Genotoxicity in Salmonella typhimurium TA1537 up to 5000 ug/plate by Ames test in the presence of S9 fraction; type: toxicity, organism-based; details: salmonella enterica subsp. enterica serovar typhimurium
Escherichia coli [20] = assay: Genotoxicity in Escherichia coli WP2 expressing uvrA up to 5000 ug/plate by Ames test in absence of S9 fraction; type: toxicity, organism-based
Cytochrome P450 3A4 [21] = target: T3, Cytochrome P450 3A4; assay: Activation of CYP3A4 expressed in DPX cells co-transfected with human PXR at 0.1 to 10 uM; type: ADME, cell-based
Salmonella typhimurium [22] = assay: Genotoxicity in Salmonella typhimurium TA100 up to 5000 ug/plate by Ames test in the presence of S9 fraction; type: toxicity, organism-based; details: salmonella enterica subsp. enterica serovar typhimurium
Salmonella typhimurium [23] = assay: Genotoxicity in Salmonella typhimurium TA1535 up to 5000 ug/plate by Ames test in the absence of S9 fraction; type: toxicity, organism-based; details: salmonella enterica subsp. enterica serovar typhimurium
Salmonella typhimurium [24] = assay: Genotoxicity in Salmonella typhimurium TA98 up to 5000 ug/plate by Ames test in the absence of S9 fraction; type: toxicity, organism-based; details: salmonella enterica subsp. enterica serovar typhimurium
U-937 = assay: Induction of phopspholipidosis in human U937 cells up to 50 uM after 24 hrs by Nile red flow cytometry assay; type: cell-based; details: u-937, 24 h
Salmonella typhimurium [25] = assay: Genotoxicity in Salmonella typhimurium TA100 up to 5000 ug/plate by Ames test in the absence of S9 fraction; type: toxicity, organism-based; details: salmonella enterica subsp. enterica serovar typhimurium
Salmonella typhimurium [26] = assay: Genotoxicity in Salmonella typhimurium TA98 up to 5000 ug/plate by Ames test in the presence of S9 fraction; type: toxicity, organism-based; details: salmonella enterica subsp. enterica serovar typhimurium
Heart [27] = assay: Inhibition of ischemia reperfusion injury-induced decrease in left ventricular developed pressure in Langendorff isolated perfused Sprague-Dawley rat heart at 10 nM after 30 mins; type: functional; set-up: scale not given: the % may be the effect or the level left; outline: as §1
Caco-2 = assay: Efflux ratio of permeability from […] side in human Caco2 cells at 10 uM up to 150 mins; type: ADME, cell-based; details: caco-2, 2.5 h

Voltage-gated inwardly rectifying potassium channel KCNH2, sequence (Q12809 whole entry): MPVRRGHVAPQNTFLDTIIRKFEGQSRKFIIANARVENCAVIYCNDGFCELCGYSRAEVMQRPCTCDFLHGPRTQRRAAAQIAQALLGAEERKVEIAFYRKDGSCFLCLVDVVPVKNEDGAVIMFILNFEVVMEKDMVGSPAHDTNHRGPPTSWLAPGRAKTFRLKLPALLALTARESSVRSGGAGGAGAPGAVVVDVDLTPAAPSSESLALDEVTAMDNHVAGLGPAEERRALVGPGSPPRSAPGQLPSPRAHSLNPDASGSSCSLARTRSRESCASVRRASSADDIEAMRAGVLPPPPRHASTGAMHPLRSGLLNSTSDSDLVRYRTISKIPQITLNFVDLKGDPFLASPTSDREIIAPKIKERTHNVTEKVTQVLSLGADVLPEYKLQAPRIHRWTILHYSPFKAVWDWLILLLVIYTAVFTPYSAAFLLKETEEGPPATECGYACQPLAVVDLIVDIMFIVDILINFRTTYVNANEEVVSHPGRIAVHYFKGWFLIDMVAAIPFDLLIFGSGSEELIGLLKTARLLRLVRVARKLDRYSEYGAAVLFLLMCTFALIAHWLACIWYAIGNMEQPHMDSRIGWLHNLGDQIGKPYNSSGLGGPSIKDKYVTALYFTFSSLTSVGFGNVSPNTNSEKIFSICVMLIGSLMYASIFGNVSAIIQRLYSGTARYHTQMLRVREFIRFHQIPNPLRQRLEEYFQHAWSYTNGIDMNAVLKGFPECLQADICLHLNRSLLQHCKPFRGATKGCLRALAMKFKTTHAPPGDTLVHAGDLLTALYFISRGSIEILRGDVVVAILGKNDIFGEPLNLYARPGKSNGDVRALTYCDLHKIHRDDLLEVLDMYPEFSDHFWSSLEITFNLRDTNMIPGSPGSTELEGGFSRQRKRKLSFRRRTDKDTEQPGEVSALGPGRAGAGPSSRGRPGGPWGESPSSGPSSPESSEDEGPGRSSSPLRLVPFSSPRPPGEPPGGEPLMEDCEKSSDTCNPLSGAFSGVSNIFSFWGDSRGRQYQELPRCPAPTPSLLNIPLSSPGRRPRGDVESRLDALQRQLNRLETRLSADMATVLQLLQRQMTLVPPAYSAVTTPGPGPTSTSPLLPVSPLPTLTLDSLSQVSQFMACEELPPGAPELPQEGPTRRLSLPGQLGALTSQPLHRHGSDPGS
T2 sequence (P19634 whole entry): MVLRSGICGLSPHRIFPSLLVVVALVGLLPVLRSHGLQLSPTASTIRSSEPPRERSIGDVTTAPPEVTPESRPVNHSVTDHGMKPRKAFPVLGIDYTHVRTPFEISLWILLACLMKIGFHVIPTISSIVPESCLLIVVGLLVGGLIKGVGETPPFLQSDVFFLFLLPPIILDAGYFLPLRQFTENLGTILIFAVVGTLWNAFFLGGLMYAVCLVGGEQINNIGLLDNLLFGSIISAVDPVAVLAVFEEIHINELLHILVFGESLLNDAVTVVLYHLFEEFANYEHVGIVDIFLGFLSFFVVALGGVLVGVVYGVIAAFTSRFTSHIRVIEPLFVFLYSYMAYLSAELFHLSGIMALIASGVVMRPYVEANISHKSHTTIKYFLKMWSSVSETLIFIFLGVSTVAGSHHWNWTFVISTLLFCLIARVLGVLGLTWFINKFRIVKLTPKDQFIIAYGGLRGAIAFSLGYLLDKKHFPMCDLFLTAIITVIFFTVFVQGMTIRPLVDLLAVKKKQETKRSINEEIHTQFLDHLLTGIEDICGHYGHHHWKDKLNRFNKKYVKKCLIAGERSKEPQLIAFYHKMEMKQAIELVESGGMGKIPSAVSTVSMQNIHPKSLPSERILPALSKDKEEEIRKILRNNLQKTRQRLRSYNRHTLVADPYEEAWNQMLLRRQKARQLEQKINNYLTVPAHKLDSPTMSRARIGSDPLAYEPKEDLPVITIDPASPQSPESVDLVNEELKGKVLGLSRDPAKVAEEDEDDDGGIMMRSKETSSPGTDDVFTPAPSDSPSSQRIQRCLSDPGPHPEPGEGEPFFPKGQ
Cytochrome P450 2D6, sequence (P10635 whole entry): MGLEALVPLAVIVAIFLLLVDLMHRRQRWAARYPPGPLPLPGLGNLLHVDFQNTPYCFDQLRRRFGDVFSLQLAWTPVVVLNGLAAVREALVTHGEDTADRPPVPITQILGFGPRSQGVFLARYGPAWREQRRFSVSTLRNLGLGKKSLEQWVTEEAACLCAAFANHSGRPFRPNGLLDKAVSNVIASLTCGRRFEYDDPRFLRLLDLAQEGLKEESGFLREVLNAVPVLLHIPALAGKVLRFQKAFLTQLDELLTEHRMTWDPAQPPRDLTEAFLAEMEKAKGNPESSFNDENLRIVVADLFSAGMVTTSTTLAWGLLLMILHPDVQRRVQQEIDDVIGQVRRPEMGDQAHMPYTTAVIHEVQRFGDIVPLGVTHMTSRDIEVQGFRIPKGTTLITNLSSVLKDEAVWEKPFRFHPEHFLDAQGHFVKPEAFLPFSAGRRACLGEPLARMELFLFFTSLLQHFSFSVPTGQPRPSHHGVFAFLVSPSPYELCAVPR
T3 sequence (P08684 whole entry): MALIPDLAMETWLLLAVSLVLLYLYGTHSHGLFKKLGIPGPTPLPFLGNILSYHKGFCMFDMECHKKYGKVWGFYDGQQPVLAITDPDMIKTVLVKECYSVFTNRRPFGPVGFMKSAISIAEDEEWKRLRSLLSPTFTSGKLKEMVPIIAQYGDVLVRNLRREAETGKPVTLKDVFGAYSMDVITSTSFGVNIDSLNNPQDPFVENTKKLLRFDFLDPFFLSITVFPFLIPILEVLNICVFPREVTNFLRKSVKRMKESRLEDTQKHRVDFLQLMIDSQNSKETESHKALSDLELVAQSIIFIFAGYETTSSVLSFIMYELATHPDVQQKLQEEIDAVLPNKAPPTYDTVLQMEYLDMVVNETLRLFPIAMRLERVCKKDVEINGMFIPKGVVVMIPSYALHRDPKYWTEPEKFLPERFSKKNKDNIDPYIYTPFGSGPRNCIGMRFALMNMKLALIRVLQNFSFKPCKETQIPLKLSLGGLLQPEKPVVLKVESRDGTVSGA
Cytochrome P450 2C19, sequence (P33261 whole entry): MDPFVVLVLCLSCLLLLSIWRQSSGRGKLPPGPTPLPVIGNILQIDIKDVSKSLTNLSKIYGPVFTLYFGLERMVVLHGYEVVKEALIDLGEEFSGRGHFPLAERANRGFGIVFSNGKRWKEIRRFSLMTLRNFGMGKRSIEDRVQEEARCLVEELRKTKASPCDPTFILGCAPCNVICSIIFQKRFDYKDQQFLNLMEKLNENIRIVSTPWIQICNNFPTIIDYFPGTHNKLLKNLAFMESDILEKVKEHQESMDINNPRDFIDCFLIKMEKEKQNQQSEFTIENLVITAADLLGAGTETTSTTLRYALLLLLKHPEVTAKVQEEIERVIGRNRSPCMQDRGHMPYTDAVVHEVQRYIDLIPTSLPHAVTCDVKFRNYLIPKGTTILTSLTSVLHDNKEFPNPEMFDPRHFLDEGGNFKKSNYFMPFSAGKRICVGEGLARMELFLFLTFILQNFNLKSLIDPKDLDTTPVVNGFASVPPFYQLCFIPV
Cytochrome P450 2C9, sequence (P11712 whole entry): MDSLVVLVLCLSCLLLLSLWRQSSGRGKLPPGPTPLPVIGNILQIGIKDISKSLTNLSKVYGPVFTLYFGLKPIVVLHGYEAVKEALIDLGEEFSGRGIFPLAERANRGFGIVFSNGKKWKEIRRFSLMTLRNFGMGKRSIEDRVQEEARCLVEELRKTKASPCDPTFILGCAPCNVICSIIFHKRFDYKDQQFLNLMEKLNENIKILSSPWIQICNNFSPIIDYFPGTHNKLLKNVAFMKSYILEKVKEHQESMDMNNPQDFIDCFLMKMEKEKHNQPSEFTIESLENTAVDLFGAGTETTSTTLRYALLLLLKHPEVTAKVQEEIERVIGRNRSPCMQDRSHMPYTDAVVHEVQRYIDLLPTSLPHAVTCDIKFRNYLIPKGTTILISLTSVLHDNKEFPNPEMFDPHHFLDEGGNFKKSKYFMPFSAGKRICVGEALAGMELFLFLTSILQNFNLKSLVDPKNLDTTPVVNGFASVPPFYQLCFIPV

SMILES | CL (Canis familiaris) [%] | Vd [1] [L/kg] | MRT [3] [h] | bioavailability [4] [%] | MRT [5] [h] | CL (Rattus norvegicus) [%] | Papp [6] [×10⁻⁶ cm/s] | bioavailability [8] [%] | pIC50 [9] | pIC50 (Cytochrome P450 2D6) | hepatic extraction ratio at 1 h, 1 µM [10] | pIC50 (Cytochrome P450 3A4 [11]) | hepatic extraction ratio at 1 h, 1 µM [12] | pIC50 (Cytochrome P450 2C9) | pIC50 (Cytochrome P450 2C19) | pIC50 [13] | inhibition [14] | also measured
CCC(=O)N1CCC(c2ccc(C(=O)NC(=N)N)cc2C(F)(F)F)CC1 | 8.1 | 1 | 5.3 | 49 | 14 | 4.4 | ≥ 2 | 49 | 7.96 | – | – | – | – | – | – | – | – | inhibition [2]: inactive; Vd [7]: 2 L/kg
Cn1ccnc1C(=O)N1CCC(c2ccc(C(=O)NC(=N)N)cc2C(F)(F)F)CC1 | – | 1.4 | 1 | – | – | 31 | ≥ 2 | – | 7.85 | < 4.52 | 0.47 | 4.59 | 0.12 | 4.74 | 4.80 | < 4.52 | – | –
N#Cc1cccc(C(=O)N2CCC(c3ccc(C(=O)NC(=N)N)cc3C(F)(F)F)CC2)c1 | 18 | 4.9 | 3.3 | 72 | 17 | 16 | ≥ 2 | 36 | 7.46 | < 4.52 | < 0.11 | 4.66 | < 0.056 | 4.72 | 5.15 | < 4.52 | – | –
N=C(N)NC(=O)c1ccc(N2CCCC(NC(=O)c3ccc[nH]3)C2)c(C(F)(F)F)c1 (racemic) | – | – | – | – | – | – | – | – | 6.76 | – | – | – | – | – | – | – | Active | –
N=C(N)NC(=O)c1ccc(N2CCC(NC(=O)c3ccc[nH]3)CC2)c(C(F)(F)F)c1 | – | – | – | – | – | – | – | – | 7.39 | – | – | – | – | – | – | – | Active | –
CC(=O)N1CCC(c2ccc(C(=O)NC(=N)N)cc2C(F)(F)F)CC1 [BI 9627] | 13 | 0.76 | 3.2 | 73 | 6.2 | 5.7 | ≥ 2 | 33 | 8.22 | < 4.52 | < 0.11 | < 4.52 | 0.11 | < 4.52 | < 4.52 | < 4.52 | – | Activity (Heart [15]): 100%; Activity (Salmonella typhimurium [16]): Non-toxic; Activity (Escherichia coli [17]): Non-toxic; Activity (Salmonella typhimurium [18]): Non-toxic; inhibition [2]: inactive; Activity (HeLa): Non-toxic; Activity (Salmonella typhimurium [19]): Non-toxic; Activity (Escherichia coli [20]): Non-toxic; Vd [7]: 1.4 L/kg; Activity (Cytochrome P450 3A4 [21]): Not Active; Activity (Salmonella typhimurium [22]): Non-toxic; Activity (Salmonella typhimurium [23]): Non-toxic; Activity (Salmonella typhimurium [24]): Non-toxic; Activity (U-937): Non-toxic; Activity (Salmonella typhimurium [25]): Non-toxic; Activity (Salmonella typhimurium [26]): Non-toxic; Activity (Heart [27]): 36%
N#Cc1ccc(C(=O)N2CCC(c3ccc(C(=O)NC(=N)N)cc3C(F)(F)F)CC2)cc1 | – | 6.5 | 8.5 | – | – | 19 | ≥ 2 | – | – | < 4.52 | < 0.11 | 4.96 | 0.2 | 4.89 | 4.82 | 5.40 | – | –
COCC(=O)N1CCC(c2ccc(C(=O)NC(=N)N)cc2C(F)(F)F)CC1 | – | 1.3 | 1.4 | – | – | 21 | ≥ 2 | – | 8.00 | < 4.52 | 0.06 | < 4.52 | 0.36 | 4.60 | 5.10 | < 4.52 | – | –
N=C(N)NC(=O)c1ccc(N2CCC(NC(=O)c3ccc[nH]3)C2)c(C(F)(F)F)c1 (racemic) | – | – | – | – | – | – | – | – | 7.44 | – | – | – | – | – | – | – | Active | –
CCC(=O)N1CCC(c2cc(C)c(C(=O)NC(=N)N)cc2S(C)(=O)=O)CC1 | – | 0.95 | 0.3 | 1 | – | 54 | – | – | 7.82 | – | – | – | – | – | – | – | – | Ratio (Caco-2): 14
